5 molecules from ChEMBL document CHEMBL1122418, “Synthesis of 3-hydroxy-3-cyclohexylbutyric acid derivatives. 2. Cyclic analogues of mevalonic acid” (1983) can be followed below.

Common to all, as to type: functional
The species named for assay [1] is Rattus norvegicus. Description: Percent inhibition of [14C]acetate incorporation into long-chain fatty acids, after incubation with rat liver slices at 5x10E-3 M concentration. The gist of the method: (§1)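 Rat liver slices (250 mg) incubated in 4 mL Krebs-Ringer bicarbonate buffer, pH 7.4, with 4 mM [2-14C]acetate, with or without test compound; label recovered in CO2, long-chain fatty acids and cholesterol measured and inhibition calculated against untreated slices. Values are arithmetic means of three determinations.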

The species named for assay [2] is Rattus norvegicus. The assay can be described thus: Percent inhibition of [14C]acetate incorporation into long-chain fatty acids, after incubation with rat liver slices at 5x10E-4 M concentration. The gist of the method:
as §1

The species entered for assay [3] is Rattus norvegicus. The assay can be described thus: Percent inhibition of [14C]acetate incorporation into cholesterol, after incubation with rat liver slices at 5x10E-3 M concentration. The gist of the method:
as §1

The species named for assay [4] is Rattus norvegicus. The assay can be described thus: Percent inhibition of [14C]acetate incorporation into cholesterol, after incubation with rat liver slices at 5x10E-4 M concentration. The gist of the method: as §1
The species entered for assay [5] is Rattus norvegicus. The assay can be described thus: Percent inhibition of [14C]acetate incorporation into CO2, after incubation with rat liver slices at 5x10E-4 M concentration. The gist of the method: as §1
Assay [6] is filed under the species Rattus norvegicus. The assay can be described thus: Percent inhibition of [14C]acetate incorporation into CO2, after incubation with rat liver slices at 5x10E-3 M concentration. The gist of the method:
as §1

Take `CC1CC(=O)O[C@H]2CCCC[C@@H]12` (some centres undefined): the figures for the inhibition at 5000 µM in the assay filed under Rattus norvegicus [1], in the assay filed under Rattus norvegicus [3] and in the assay filed under Rattus norvegicus [6] were 62%, 39% and 24%, respectively. Further, the inhibition at 500 µM in the assay listed under Rattus norvegicus [2], in the assay filed under Rattus norvegicus [4] and in the assay listed under Rattus norvegicus [5] was 10% throughout.

`CO[C@H]1CCCC[C@H]1C(C)(O)CC(=O)O` (some centres undefined): the inhibition at 500 µM worked out at 57% in the assay listed under Rattus norvegicus [2], 25% in the assay listed under Rattus norvegicus [4] and 39% in the assay listed under Rattus norvegicus [5].

As for `CC(O)(CC(=O)O)[C@@H]1CCCC[C@@H]1O` (some centres undefined), the inhibition at 5000 µM came out at 68% in the assay filed under Rattus norvegicus [1], 50% in the assay filed under Rattus norvegicus [3] and 62% in the assay listed under Rattus norvegicus [6]. Also, the inhibition at 500 µM in the assay filed under Rattus norvegicus [2], in the assay filed under Rattus norvegicus [4] and in the assay listed under Rattus norvegicus [5] was 10% in each case.

As to `CC1(O)CC(=O)O[C@H]2CCCC[C@H]21` (some centres undefined), the inhibition at 5000 µM came to 47% in the assay listed under Rattus norvegicus [1], 22% in the assay listed under Rattus norvegicus [3] and 37% in the assay listed under Rattus norvegicus [6]. In addition, the inhibition at 500 µM in the assay filed under Rattus norvegicus [2], in the assay filed under Rattus norvegicus [4] and in the assay filed under Rattus norvegicus [5] was 10% throughout.

For the molecule `CC(O)(CC(=O)O)C1CCCCC1` (centres undefined) [CYCLOBUTOIC ACID], the inhibition at 500 µM in the assay listed under Rattus norvegicus [2] amounted to 72%; in the assay listed under Rattus norvegicus [4] it was 32%; in the assay listed under Rattus norvegicus [5] it was 62%.
